Most compounds without a hit are left out; they make up all but 1.8% or so of the library.
PTK2B oligo ant – antagonists of Pyk2 self-association, primary screen, Q293 cells, FERM NanoBiT luminescence, HTS | Protein-tyrosine kinase 2-beta (Homo sapiens), Q14289 | hits give low values | z-score (the deposit names both 25 µM and 10 µM) | hit rate 0.83% among 99,000 | AID 1347419, 2020;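 active means Z-score of -3 or lower, scaled per plate to the spread of control and sample wells; inactive means z-score above -3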;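 further: negative z-score means lost luminescence so less FERM oligomerization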
LYP act – LYP phosphatase activators, primary screen, biochemical, DiFMUP fluorescence, 2 µM; recombinant LYP; 0 = plate median, 100 = signal doubled; hit rate 0.11% among 96,000; activation, % at 2 µM; Tyrosine-protein phosphatase non-receptor type 22 (Homo sapiens), Q9Y2R2;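 active means activation at 2 µM above a set limit, the mean plus 5 SD, cut at about 37% in these data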
LYP inh 2 – PTPN22 phosphatase inhibitors, primary screen, biochemical, DiFMUP fluorescence, 2 µM | Tyrosine-protein phosphatase non-receptor type 22 (Homo sapiens), Q9Y2R2 | recombinant LYP catalytic domain | inhibition, % at 2 µM | hit rate 0.21% among 96,000 | AID 640, 2007;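 active means inhibition at 2 µM at or above a set limit, the screen mean plus 3 SD, cut at about 24% in these data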
HIV Rev-RRE inh – HIV-1 Rev-RRE binding inhibitors, primary screen, biochemical, FRET, protein-RNA interaction. Rev peptide-RRE RNA binding. inhibition, % at 8 µM. hit rate 0.79% among 97,000. AID 704, 2007;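 active means inhibition above the screen-wide mean plus 3 SD, cut at about 35% in these data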
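Material: labelled RRE RNA duplex and labelled Rev peptide / Buffer or medium: HEPES pH 7.5 salt buffer with EDTA / Compound dosing: single point, 8 µM final nominal compound concentration / Benchmarks: DMSO low control, neomycin B high control / Timing: 5 min preincubation and 15 min binding, 25 °C / Technique: FRET fluorescence readout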
PTPN22 act conf – retest of PTPN22 activators, confirmation, biochemical, DiFMUP fluorescence, single concentration; 100 tested, under 10 active; activation, % at 2 µM; shares compounds with LYP act; Recombinant LYP, activation; zero set by plate's median compound well; call rule not given here
Each line names hits and unclear results; the compound was inactive in the other large screens (follow-up assays come after a bar, where shown).

O=C(Nc1cccnc1)c1cccnc1Cl	LYP act 38 | PTPN22 act conf inactive
O=C(c1ccco1)N1CCN(C(c2ccccc2Cl)c2nnnn2CC2CCCO2)CC1 (configuration not stated)	none
Cc1cccc(C(=O)N/N=C/c2ccc(OCC(=O)N3CCCCC3)cc2)c1	none
O=C(NCCc1ccccc1)c1cnn2c(C(F)F)cc(C3CC3)nc12	none
O=C(c1cc(-c2ccccn2)nc2c(Cl)cccc12)N1CCN(C(=O)C2CCCO2)CC1 (configuration not stated)	LYP act 45 | PTPN22 act conf inactive
O=C(Nc1nc2n(n1)C(c1ccccc1)CC(c1ccc(Cl)cc1)N2)c1ccco1 (configuration not stated)	none
COC(=O)c1ccccc1S(=O)(=O)Nc1ccc2cn[nH]c2c1	none
O=C1c2ccccc2C(=O)N1c1n[nH]c(CCc2ccccc2)n1	LYP act 43 | PTPN22 act conf inactive
COC(=O)c1ccc(NC(=S)NC2CCCCC2)cc1	LYP act 38 | PTPN22 act conf inactive
CC1=C(C(N)=O)C(c2cccnc2)n2nc(SCc3ccccc3Cl)nc2N1 (configuration not stated)	LYP act 46 | PTPN22 act conf inactive
Clc1ccc(C2=Nn3c(nnc3-c3cccs3)SC2)cc1	none

Compound activity deposited in PubChem by several laboratories.
